Assay results collected from several papers.
Each line is one published result; the experiments were not run side by side.

| SMILES | test | test system | conditions | quantity | result |
| --- | --- | --- | --- | --- | --- |
| COc1ccc2c(c1)[C@]13CCCC[C@@H]1[C@H](C2)N(C)CC3 | metabolic stability | Sprague-Dawley rat, hepatocytes | 0.5 µM, pH 7.4 | hepatocyte CLint | 97 µL/min/10⁶ cells |
| CNC(C)Cc1ccc2nsnc2c1 (stereo not drawn) | metabolic stability | human, liver microsomes | 0.5 µM | microsomal CLint | 13.1 µL/min/mg |
| CONC(=O)[C@H]1[C@@H](O)[C@@]2(O)c3c(OC)cc(OC)cc3O[C@@]2(c2ccc(OC)cc2)[C@@H]1c1ccccc1 | metabolic stability | rat, liver microsomes | – | microsomal CLint | 23.8 µL/min/mg |
| COc1ccsc1CNCC[C@@]1(c2ccccn2)CCOC2(CCCC2)C1 | – | human, plasma | intravenous, 1.5 mg, single dose, infusion | clearance | 721 mL/min |
| Cn1nccc1[C@]1(CNC(=O)c2ccc(F)c(F)c2-c2ccc(C(F)(F)F)cc2)NC(=O)NC1=O | HPLC | – | pH 7.5 | chromatographic logD | 2.3 |
| C[C@]12CC[C@H]3[C@@H](CCC4=CC(=O)CC[C@@]43C)[C@@H]1CC[C@@H]2O | metabolic stability | Sprague-Dawley rat, hepatocytes | 1 µM | hepatocyte CLint | 240 µL/min/10⁶ cells |
| COc1ccc([C@@]23Oc4cc(OC)cc(OC)c4[C@@]24NC(C)=N[C@@]4(O)[C@H](C(=O)N(C)OC)[C@H]3c2ccccc2)cc1 | metabolic stability | rat, liver microsomes | – | microsomal CLint | 12.2 µL/min/mg |
| O=C1NC(=O)[C@](CNC(=O)c2cnn(-c3ccccc3)n2)(C2CC2)N1 | HPLC | – | pH 7.5 | chromatographic logD | 1.8 |
| Cc1ncc2n1-c1ccc(Cl)cc1C(c1ccccc1F)=NC2 | metabolic stability | Sprague-Dawley rat, hepatocytes | 0.5 µM, pH 7.4 | hepatocyte CLint | 160 µL/min/10⁶ cells |
